Laboratory results reported in ChEMBL document CHEMBL4184236, “Design, synthesis and biological evaluation of matrine derivatives as potential anticancer agents” (Bioorg Med Chem Lett, 2018).

How the values were obtained:
CNE-2 [1] = assay: Induction of apoptosis in human CNE2 cells assessed as viable cells level at 10 uM incubated for 24 hrs by Annexin V-FITC/PI dual staining based flow cytometry (reference value: 91.6%); assay type: functional
Method in brief: (§1)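 CNE2 and SMMC-7721 cells were treated for 24 h at 0, 5, 10 or 30 µM, or at 0, 10, 20 or 50 µM depending on compound. Cells were stained with Annexin V-FITC/propidium iodide and quantified by flow cytometry. Apoptotic cells were counted as AV+/PI− (lower right) plus AV+/PI+ (upper right) quadrants.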

CNE-2 [2] = assay: Induction of apoptosis in human CNE2 cells incubated for 24 hrs by Annexin V-FITC/PI dual staining based flow cytometry; assay type: functional, cell-based; method in brief: as §1
CNE-2 [3] = assay: Anticancer activity against human CNE2 cells assessed as reduction in cell viability incubated for 48 hrs MTT assay; assay type: functional, cell-based; details: CNE-2, 48 h
Method in brief: (§2)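 MTT assay on human hepatocarcinoma SMMC-7721, lung carcinoma A549 and nasopharyngeal carcinoma CNE2 cells, with matrine as comparator and cisplatin as positive control. IC50 is the concentration that lowers optical density of treated cells by 50% versus untreated cells, given as the mean ± SD of three experiments.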

SMMC-7721 [4] = assay: Induction of cell cycle arrest in human SMMC7721 cells assessed as accumulation at subG1 phase at 5 uM incubated for 24 hrs by propidium iodide staining based flow cytometry (reference value: 0.33%); assay type: functional
SMMC-7721 [5] = assay: Induction of apoptosis in human SMMC7721 cells assessed as necrotic cells level at 30 uM incubated for 24 hrs by Annexin V-FITC/PI dual staining based flow cytometry (reference value: 2.47%); assay type: functional; method in brief: as §1
SMMC-7721 [6] = assay: Induction of apoptosis in human SMMC7721 cells assessed as late apoptotic cells level at 10 uM incubated for 24 hrs by Annexin V-FITC/PI dual staining based flow cytometry (reference value: 0.88%); assay type: functional; method in brief: as §1
CNE-2 [7] = assay: Induction of cell cycle arrest in human CNE2 cells assessed as accumulation at subG1 phase at 5 uM incubated for 24 hrs by propidium iodide staining based flow cytometry (reference value: 0.55%); assay type: functional
SMMC-7721 [8] = assay: Induction of cell cycle arrest in human SMMC7721 cells assessed as accumulation at subG1 phase at 10 uM incubated for 24 hrs by propidium iodide staining based flow cytometry (reference value: 0.33%); assay type: functional
SMMC-7721 [9] = assay: Induction of cell cycle arrest in human SMMC7721 cells assessed as accumulation at G0-G1 phase at 10 uM incubated for 24 hrs by propidium iodide staining based flow cytometry (reference value: 64.1%); assay type: functional
CNE-2 [10] = assay: Induction of apoptosis in human CNE2 cells assessed as late apoptotic cells level at 30 uM incubated for 24 hrs by Annexin V-FITC/PI dual staining based flow cytometry (reference value: 1.37%); assay type: functional; method in brief: as §1
SMMC-7721 [11] = assay: Induction of cell cycle arrest in human SMMC7721 cells assessed as accumulation at G2/M phase incubated for 24 hrs by propidium iodide staining based flow cytometry; assay type: functional
SMMC-7721 [12] = assay: Induction of cell cycle arrest in human SMMC7721 cells assessed as accumulation at S phase at 10 uM incubated for 24 hrs by propidium iodide staining based flow cytometry (reference value: 17.2%); assay type: functional
CNE-2 [13] = assay: Induction of apoptosis in human CNE2 cells assessed as viable cells level at 30 uM incubated for 24 hrs by Annexin V-FITC/PI dual staining based flow cytometry (reference value: 91.6%); assay type: functional; method in brief: as §1
CNE-2 [14] = assay: Induction of cell cycle arrest in human CNE2 cells assessed as accumulation at G2/M phase at 10 uM incubated for 24 hrs by propidium iodide staining based flow cytometry (reference value: 19.8%); assay type: functional
A549 = assay: Anticancer activity against human A549 cells assessed as reduction in cell viability incubated for 48 hrs MTT assay; assay type: functional, cell-based; details: A549, 48 h; method in brief: as §2
CNE-2 [15] = assay: Induction of apoptosis in human CNE2 cells assessed as necrotic cells level at 5 uM incubated for 24 hrs by Annexin V-FITC/PI dual staining based flow cytometry (reference value: 3.43%); assay type: functional; method in brief: as §1
SMMC-7721 [16] = assay: Induction of apoptosis in human SMMC7721 cells assessed as early apoptotic cells level at 5 uM incubated for 24 hrs by Annexin V-FITC/PI dual staining based flow cytometry (reference value: 1.36%); assay type: functional; method in brief: as §1
SMMC-7721 [17] = assay: Induction of apoptosis in human SMMC7721 cells assessed as late apoptotic cells level at 5 uM incubated for 24 hrs by Annexin V-FITC/PI dual staining based flow cytometry (reference value: 0.88%); assay type: functional; method in brief: as §1
SMMC-7721 [18] = assay: Induction of cell cycle arrest in human SMMC7721 cells assessed as accumulation at G2/M phase at 5 uM incubated for 24 hrs by propidium iodide staining based flow cytometry (reference value: 18.4%); assay type: functional
SMMC-7721 [19] = assay: Induction of apoptosis in human SMMC7721 cells assessed as early apoptotic cells level at 30 uM incubated for 24 hrs by Annexin V-FITC/PI dual staining based flow cytometry (reference value: 1.36%); assay type: functional; method in brief: as §1
CNE-2 [20] = assay: Induction of apoptosis in human CNE2 cells assessed as viable cells level at 5 uM incubated for 24 hrs by Annexin V-FITC/PI dual staining based flow cytometry (reference value: 91.6%); assay type: functional; method in brief: as §1
CNE-2 [21] = assay: Induction of cell cycle arrest in human CNE2 cells assessed as accumulation at S phase at 5 uM incubated for 24 hrs by propidium iodide staining based flow cytometry (reference value: 10.3%); assay type: functional
SMMC-7721 [22] = assay: Induction of apoptosis in human SMMC7721 cells assessed as viable cells level at 30 uM incubated for 24 hrs by Annexin V-FITC/PI dual staining based flow cytometry (reference value: 95.3%); assay type: functional; method in brief: as §1
CNE-2 [23] = assay: Induction of cell cycle arrest in human CNE2 cells assessed as accumulation at G2/M phase at 5 uM incubated for 24 hrs by propidium iodide staining based flow cytometry (reference value: 19.8%); assay type: functional
SMMC-7721 [24] = assay: Anticancer activity against human SMMC7721 cells assessed as reduction in cell viability incubated for 48 hrs MTT assay; assay type: functional, cell-based; details: SMMC-7721, 48 h; method in brief: as §2
SMMC-7721 [25] = assay: Induction of apoptosis in human SMMC7721 cells assessed as viable cells level at 10 uM incubated for 24 hrs by Annexin V-FITC/PI dual staining based flow cytometry (reference value: 95.3%); assay type: functional; method in brief: as §1
CNE-2 [26] = assay: Induction of cell cycle arrest in human CNE2 cells assessed as accumulation at G0-G1 phase at 5 uM incubated for 24 hrs by propidium iodide staining based flow cytometry (reference value: 69.3%); assay type: functional
SMMC-7721 [27] = assay: Induction of cell cycle arrest in human SMMC7721 cells assessed as accumulation at G0-G1 phase at 5 uM incubated for 24 hrs by propidium iodide staining based flow cytometry (reference value: 64.1%); assay type: functional
CNE-2 [28] = assay: Induction of cell cycle arrest in human CNE2 cells assessed as accumulation at subG1 phase at 30 uM incubated for 24 hrs by propidium iodide staining based flow cytometry (reference value: 0.55%); assay type: functional
CNE-2 [29] = assay: Induction of cell cycle arrest in human CNE2 cells assessed as accumulation at S phase at 30 uM incubated for 24 hrs by propidium iodide staining based flow cytometry (reference value: 10.3%); assay type: functional
CNE-2 [30] = assay: Induction of cell cycle arrest in human CNE2 cells assessed as accumulation at subG1 phase at 10 uM incubated for 24 hrs by propidium iodide staining based flow cytometry (reference value: 0.55%); assay type: functional
CNE-2 [31] = assay: Induction of cell cycle arrest in human CNE2 cells assessed as accumulation at G2/M phase incubated for 24 hrs by propidium iodide staining based flow cytometry; assay type: functional

Structure (SMILES): COc1cc(Cn2cccc2/C=C2\CC[C@@H]3[C@H]4CCCN5CCC[C@@H](CN3C2=O)[C@@H]45)cc(OC)c1
- Activity (CNE-2 [1]): 60.7%
- Activity (CNE-2 [2]): Dose-dependent effect
- IC50 (CNE-2 [3]): 3.55 µM
- Activity (SMMC-7721 [4]): 4.95%
- Activity (SMMC-7721 [5]): 3.67%
- Activity (SMMC-7721 [6]): 18.5%
- Activity (CNE-2 [7]): 5.06%
- Activity (SMMC-7721 [8]): 6.61%
- Activity (SMMC-7721 [9]): 5.61%
- Activity (CNE-2 [10]): 16%
- Activity (SMMC-7721 [11]): Dose-dependent effect
- Activity (SMMC-7721 [12]): 8.92%
- Activity (CNE-2 [13]): 43%
- Activity (CNE-2 [14]): 89.4%
- IC50 (A549): 8.05 µM
- Activity (CNE-2 [15]): 2.58%
- Activity (SMMC-7721 [16]): 13.8%
- Activity (SMMC-7721 [17]): 4.06%
- Activity (SMMC-7721 [18]): 24.1%
- Activity (SMMC-7721 [19]): 33.1%
- Activity (CNE-2 [20]): 85.5%
- Activity (CNE-2 [21]): 11%
- Activity (SMMC-7721 [22]): 46.3%
- Activity (CNE-2 [23]): 29.5%
- IC50 (SMMC-7721 [24]): 4.65 µM
- Activity (SMMC-7721 [25]): 32.8%
- Activity (CNE-2 [26]): 55.2%
- Activity (SMMC-7721 [27]): 63%
- Activity (CNE-2 [28]): 4.2%
- Activity (CNE-2 [29]): 4.8%
- Activity (CNE-2 [30]): 4.35%
- Activity (CNE-2 [31]): Dose-dependent effect
